Results: ChEMBL document CHEMBL4138242, “Synthesis and antibacterial evaluation of novel cationic chalcone derivatives possessing broad spectrum antibacterial activity” (Eur J Med Chem, 2018)
Calls of active or inactive are those of the source. The calls are words filed in the database; no cut-off is given here.

How the values were obtained:
Escherichia coli [1] = test: Antibacterial activity against drug-resistant NDM1 producing Escherichia coli clinical isolate EC-14-54 after 16 to 20 hrs by broth microdilution method; type: functional
Method in brief: (§1)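 CLSI broth microdilution in Mueller-Hinton broth. A 4-6 h culture was diluted to about 10⁶ CFU/mL and mixed 1:1 with compound dilutions prepared at 256 to 0.5 µg/mL from aqueous stocks. Plates were incubated at 37 °C for 16-20 h and read visually for MIC. Each concentration was run in duplicate, and the experiment was repeated at least twice. Vancomycin and meropenem were comparators.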

Staphylococcus aureus [2] = test: Antibacterial activity against methicillin-resistant Staphylococcus aureus clinical isolate 20131012632sau after 16 to 20 hrs by broth microdilution method; type: functional; method in brief: as §1
Escherichia coli [3] = test: Antibacterial activity against drug-resistant NDM1 producing Escherichia coli clinical isolate CF-13-61 after 16 to 20 hrs by broth microdilution method; type: functional; method in brief: as §1
Escherichia coli [4] = test: Induction of inner membrane permeabilization in Escherichia coli ATCC 25922 at 10 to 20 ug/ml measured every 2 mins for 12 mins by propidium iodide staining-based fluorescence assay; type: functional, organism-based
Method in brief: (§2)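 Mid-log cells (~10⁸ CFU/mL) were suspended in PBS (S. aureus) or HEPES/glucose/KCl (E. coli). They were preincubated with propidium iodide for 30 min (S. aureus) or 40 min (E. coli), and baseline fluorescence was read for 8 min. Compound was added to 20 µg/mL final, and fluorescence (ex 535/em 617 nm) was read every 2 min for 12 min.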

Klebsiella pneumoniae [5] = test: Antibacterial activity against drug-resistant carbapenemase producing Klebsiella pneumoniae clinical isolate KP-14-45 after 16 to 20 hrs by broth microdilution method; type: functional; method in brief: as §1
Escherichia coli [6] = test: Antibacterial activity against drug-resistant NDM1 producing Escherichia coli clinical isolate Ecl-14-59 after 16 to 20 hrs by broth microdilution method; type: functional; method in brief: as §1
Klebsiella pneumoniae [7] = test: Antibacterial activity against drug-resistant carbapenemase producing Klebsiella pneumoniae clinical isolate EC-13-23 after 16 to 20 hrs by broth microdilution method; type: functional; method in brief: as §1
Staphylococcus aureus [8] = test: Induction of cytoplasmic membrane depolarization in Staphylococcus aureus ATCC 29213 at 10 to 20 ug/ml measured every 2 mins for 12 mins by DiSC35 dye-based fluorescence assay; type: functional, organism-based
Method in brief: (§3)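 Mid-log cells (~10⁸ CFU/mL) were suspended in PBS (S. aureus) or HEPES/glucose/KCl with EDTA (E. coli). They were preloaded with DiSC3(5) for 30 min (S. aureus) or 40 min (E. coli), and baseline fluorescence was read for 8 min. Compound was added to 20 µg/mL final, and fluorescence (ex 622/em 670 nm) was read every 2 min for 12 min. Water served as control.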

Klebsiella pneumoniae [9] = test: Antibacterial activity against drug-resistant carbapenemase producing Klebsiella pneumoniae clinical isolate KP-13-55 after 16 to 20 hrs by broth microdilution method; type: functional; method in brief: as §1
Escherichia coli [10] = test: Antibacterial activity against drug-resistant NDM1 producing Escherichia coli clinical isolate 1460 after 16 to 20 hrs by broth microdilution method; type: functional; method in brief: as §1
Klebsiella pneumoniae [11] = test: Antibacterial activity against drug-resistant carbapenemase producing Klebsiella pneumoniae clinical isolate KP-13-54 after 16 to 20 hrs by broth microdilution method; type: functional; method in brief: as §1
Klebsiella pneumoniae [12] = test: Antibacterial activity against drug-resistant carbapenemase producing Klebsiella pneumoniae clinical isolate KP-14-4 after 16 to 20 hrs by broth microdilution method; type: functional; method in brief: as §1
Staphylococcus aureus [13] = test: Antibacterial activity against methicillin-resistant Staphylococcus aureus clinical isolate 20130911034sau after 16 to 20 hrs by broth microdilution method; type: functional; method in brief: as §1
Escherichia coli [14] = test: Antibacterial activity against drug-resistant NDM1 producing Escherichia coli clinical isolate SM-15-84 after 16 to 20 hrs by broth microdilution method; type: functional; method in brief: as §1
Escherichia coli [15] = test: Antibacterial activity against Escherichia coli ATCC 25922 after 16 to 20 hrs by broth microdilution method; type: functional
Method in brief: (§4)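 Broth microdilution per CLSI. Bacteria grown 4-6 h (about 10⁸ CFU/mL), then diluted to about 10⁶ CFU/mL. Medium: Mueller-Hinton broth, except Luria-Bertani broth for E. coli. Compounds in sterile water, twofold series 256-0.5 µg/mL, mixed 1:1 with inoculum, 37 °C for 16-20 h. MIC is the lowest concentration without visible growth. Duplicate wells; experiment repeated at least twice.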

Enterococcus faecalis = test: Antibacterial activity against Enterococcus faecalis ATCC 29212 after 16 to 20 hrs by broth microdilution method; type: functional; method in brief: as §4
Escherichia coli [16] = test: Antibacterial activity against drug-resistant NDM1 producing Escherichia coli clinical isolate EA-14-61 after 16 to 20 hrs by broth microdilution method; type: functional; method in brief: as §1
Klebsiella pneumoniae [17] = test: Antibacterial activity against drug-resistant carbapenemase producing Klebsiella pneumoniae clinical isolate KP-14-5 after 16 to 20 hrs by broth microdilution method; type: functional; method in brief: as §1
Escherichia coli [18] = test: Antibacterial activity against drug-resistant NDM1 producing Escherichia coli clinical isolate KP-13-58 after 16 to 20 hrs by broth microdilution method; type: functional; method in brief: as §1
Staphylococcus aureus [19] = test: Antibacterial activity against methicillin-resistant Staphylococcus aureus clinical isolate 1208143 after 16 to 20 hrs by broth microdilution method; type: functional; method in brief: as §1
Escherichia coli [20] = test: Antibacterial activity against drug-resistant NDM1 producing Escherichia coli clinical isolate Ecl-14-58 after 16 to 20 hrs by broth microdilution method; type: functional; method in brief: as §1
Staphylococcus aureus [21] = test: Antibacterial activity against methicillin-resistant Staphylococcus aureus clinical isolate 0906202 after 16 to 20 hrs by broth microdilution method; type: functional; method in brief: as §1
Klebsiella pneumoniae [22] = test: Antibacterial activity against drug-resistant carbapenemase producing Klebsiella pneumoniae clinical isolate KP-14-18 after 16 to 20 hrs by broth microdilution method; type: functional; method in brief: as §1
Klebsiella pneumoniae [23] = test: Antibacterial activity against drug-resistant carbapenemase producing Klebsiella pneumoniae clinical isolate KP-14-1 after 16 to 20 hrs by broth microdilution method; type: functional; method in brief: as §1
Escherichia coli [24] = test: Induction of cytoplasmic membrane depolarization in Escherichia coli ATCC 25922 at 10 to 20 ug/ml measured every 2 mins for 12 mins by DiSC35 dye-based fluorescence assay; type: functional, organism-based; method in brief: as §3
Escherichia coli [25] = test: Antibacterial activity against drug-resistant NDM1 producing Escherichia coli clinical isolate Ecl-13-62 after 16 to 20 hrs by broth microdilution method; type: functional; method in brief: as §1
Staphylococcus aureus [26] = test: Induction of inner membrane permeabilization in Staphylococcus aureus ATCC 29213 at 10 to 20 ug/ml measured every 2 mins for 12 mins by propidium iodide staining-based fluorescence assay; type: functional, organism-based; method in brief: as §2
Klebsiella pneumoniae [27] = test: Antibacterial activity against drug-resistant carbapenemase producing Klebsiella pneumoniae clinical isolate KP-14-2 after 16 to 20 hrs by broth microdilution method; type: functional; method in brief: as §1
Staphylococcus aureus [28] = test: Antibacterial activity against Staphylococcus aureus ATCC 29213 after 16 to 20 hrs by broth microdilution method; type: functional; method in brief: as §4
Klebsiella pneumoniae [29] = test: Antibacterial activity against drug-resistant carbapenemase producing Klebsiella pneumoniae clinical isolate KP-13-45 after 16 to 20 hrs by broth microdilution method; type: functional; method in brief: as §1
Salmonella enterica = test: Antibacterial activity against Salmonella enterica ATCC 13076 after 16 to 20 hrs by broth microdilution method; type: functional; method in brief: as §4
Escherichia coli [30] = test: Antibacterial activity against drug-resistant NDM1 producing Escherichia coli clinical isolate Ecl-14-56 after 16 to 20 hrs by broth microdilution method; type: functional; method in brief: as §1
Staphylococcus aureus [31] = test: Antibacterial activity against methicillin-resistant Staphylococcus aureus clinical isolate 1105183 cono7 after 16 to 20 hrs by broth microdilution method; type: functional; method in brief: as §1
Escherichia coli [32] = test: Antibacterial activity against drug-resistant NDM1 producing Escherichia coli clinical isolate CF-15-61 after 16 to 20 hrs by broth microdilution method; type: functional; method in brief: as §1
Staphylococcus aureus [33] = test: Antibacterial activity against methicillin-resistant Staphylococcus aureus clinical isolate 1104060 after 16 to 20 hrs by broth microdilution method; type: functional; method in brief: as §1
Escherichia coli [34] = test: Antibacterial activity against drug-resistant NDM1 producing Escherichia coli clinical isolate EC-13-49 after 16 to 20 hrs by broth microdilution method; type: functional; method in brief: as §1
Staphylococcus aureus [35] = test: Antibacterial activity against methicillin-resistant Staphylococcus aureus clinical isolate 1207007 after 16 to 20 hrs by broth microdilution method; type: functional; method in brief: as §1
Staphylococcus aureus [36] = test: Antibacterial activity against methicillin-resistant Staphylococcus aureus clinical isolate 1-may after 16 to 20 hrs by broth microdilution method; type: functional; method in brief: as §1
[37] = Hemolytic activity in sheep RBC after 1 hr; type: ADME, cell-based, Ovis aries, Erythrocyte; conditions: sheep red blood cells (erythrocytes)
Method in brief: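 Sheep red blood cells (150 µL suspension) mixed with 50 µL of compound dilutions (5120-10 µg/mL), 1 h at 37 °C, then centrifuged. Supernatant read at 540 nm. Percent hemolysis calculated relative to RBC-only control (0%) and 0.1% Triton X-100 (100%).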

Klebsiella pneumoniae [38] = test: Antibacterial activity against drug-resistant carbapenemase producing Klebsiella pneumoniae clinical isolate KP-14-8 after 16 to 20 hrs by broth microdilution method; type: functional; method in brief: as §1
Staphylococcus aureus [39] = test: Antibacterial activity against methicillin-resistant Staphylococcus aureus clinical isolate 0831010 after 16 to 20 hrs by broth microdilution method; type: functional; method in brief: as §1
Klebsiella pneumoniae [40] = test: Antibacterial activity against drug-resistant carbapenemase producing Klebsiella pneumoniae clinical isolate KP-14-3 after 16 to 20 hrs by broth microdilution method; type: functional; method in brief: as §1

## CCCCCCCC[N+](C)(C)CC(=O)Nc1ccc(C(=O)/C=C/c2ccccc2C(F)(F)F)cc1.[Cl-]
Escherichia coli [1]
  MIC: 16 mg/L
Staphylococcus aureus [2]
  MIC: 4 mg/L
Escherichia coli [3]
  MIC: 4 mg/L
Escherichia coli [4]
  Activity: Active
Klebsiella pneumoniae [5]
  MIC: 8 mg/L
Escherichia coli [6]
  MIC: 8 mg/L
Klebsiella pneumoniae [7]
  MIC: 4 mg/L
Staphylococcus aureus [8]
  Activity: Active
Klebsiella pneumoniae [9]
  MIC: 16 mg/L
Escherichia coli [10]
  MIC: 8 mg/L
Klebsiella pneumoniae [11]
  MIC: 4 mg/L
Klebsiella pneumoniae [12]
  MIC: 8 mg/L
Staphylococcus aureus [13]
  MIC: 0.5 mg/L
Escherichia coli [14]
  MIC: 128 mg/L
Escherichia coli [15]
  MIC: 8 mg/L
Enterococcus faecalis
  MIC: 4 mg/L
Escherichia coli [16]
  MIC: 8 mg/L
Klebsiella pneumoniae [17]
  MIC: 8 mg/L
Escherichia coli [18]
  MIC: 1 mg/L
Staphylococcus aureus [19]
  MIC: 1 mg/L
Escherichia coli [20]
  MIC: 8 mg/L
Staphylococcus aureus [21]
  MIC: 1 mg/L
Klebsiella pneumoniae [22]
  MIC: 16 mg/L
Klebsiella pneumoniae [23]
  MIC: > 128 mg/L
Escherichia coli [24]
  Activity: Active
Escherichia coli [25]
  MIC: 8 mg/L
Staphylococcus aureus [26]
  Activity: Active
Klebsiella pneumoniae [27]
  MIC: > 128 mg/L
Staphylococcus aureus [28]
  MIC: 2 mg/L
Klebsiella pneumoniae [29]
  MIC: 8 mg/L
Salmonella enterica
  MIC: 16 mg/L
Escherichia coli [30]
  MIC: 4 mg/L
Staphylococcus aureus [31]
  MIC: 1 mg/L
Escherichia coli [32]
  MIC: 4 mg/L
Staphylococcus aureus [33]
  MIC: 16 mg/L
Escherichia coli [34]
  MIC: 8 mg/L
Staphylococcus aureus [35]
  MIC: 2 mg/L
Staphylococcus aureus [36]
  MIC: 0.5 mg/L
[37]
  HC50 at 1 h: 136 µg/mL
Klebsiella pneumoniae [38]
  MIC: 8 mg/L
Staphylococcus aureus [39]
  MIC: 0.5 mg/L
Klebsiella pneumoniae [40]
  MIC: 8 mg/L

## CCCCCCCC[N+](C)(C)CC(=O)Nc1ccc(C(=O)/C=C/c2ccc(F)cc2F)cc1.[Cl-]
Escherichia coli [1]
  MIC: 8 mg/L
Staphylococcus aureus [2]
  MIC: 4 mg/L
Escherichia coli [3]
  MIC: 2 mg/L
Escherichia coli [4]
  Activity: Active
Klebsiella pneumoniae [5]
  MIC: 8 mg/L
Escherichia coli [6]
  MIC: 4 mg/L
Klebsiella pneumoniae [7]
  MIC: 8 mg/L
Staphylococcus aureus [8]
  Activity: Active
Klebsiella pneumoniae [9]
  MIC: 8 mg/L
Escherichia coli [10]
  MIC: 4 mg/L
Klebsiella pneumoniae [11]
  MIC: 4 mg/L
Klebsiella pneumoniae [12]
  MIC: 4 mg/L
Staphylococcus aureus [13]
  MIC: 1 mg/L
Escherichia coli [14]
  MIC: 16 mg/L
Escherichia coli [15]
  MIC: 4 mg/L
Enterococcus faecalis
  MIC: 2 mg/L
Escherichia coli [16]
  MIC: 4 mg/L
Klebsiella pneumoniae [17]
  MIC: 4 mg/L
Escherichia coli [18]
  MIC: 2 mg/L
Staphylococcus aureus [19]
  MIC: 2 mg/L
Escherichia coli [20]
  MIC: 4 mg/L
Staphylococcus aureus [21]
  MIC: 4 mg/L
Klebsiella pneumoniae [22]
  MIC: 8 mg/L
Klebsiella pneumoniae [23]
  MIC: 8 mg/L
Escherichia coli [24]
  Activity: Active
Escherichia coli [25]
  MIC: 4 mg/L
Staphylococcus aureus [26]
  Activity: Active
Klebsiella pneumoniae [27]
  MIC: 16 mg/L
Staphylococcus aureus [28]
  MIC: 2 mg/L
Klebsiella pneumoniae [29]
  MIC: 8 mg/L
Salmonella enterica
  MIC: 4 mg/L
Escherichia coli [30]
  MIC: 4 mg/L
Staphylococcus aureus [31]
  MIC: 1 mg/L
Escherichia coli [32]
  MIC: 4 mg/L
Staphylococcus aureus [33]
  MIC: 8 mg/L
Escherichia coli [34]
  MIC: 4 mg/L
Staphylococcus aureus [35]
  MIC: 0.5 mg/L
Staphylococcus aureus [36]
  MIC: 1 mg/L
[37]
  HC50 at 1 h: 54 µg/mL
Klebsiella pneumoniae [38]
  MIC: 4 mg/L
Staphylococcus aureus [39]
  MIC: 0.5 mg/L
Klebsiella pneumoniae [40]
  MIC: 8 mg/L
